Measurements: ChEMBL document CHEMBL3779840, “Discovery of 2-((3-Amino-4-methylphenyl)amino)-N-(2-methyl-5-(3-(trifluoromethyl)benzamido)phenyl)-4-(methylamino)pyrimidine-5-carboxamide (CHMFL-ABL-053) as a Potent, Selective, and Orally Available BCR-ABL/SRC/p38 Kinase Inhibitor for Chronic Myeloid Leukemia” (J Med Chem, 2016)
Activity calls are given as the source filed them. No cut-off for these calls is given here.

What was measured:
[1] = system: KU812 cell line; assay: Induction of apoptosis in human KU812 cells assessed as increase in cleaved PARP level at 100 nM after 24 hrs by immunoblotting method; assay type: functional, cell-based
[2] = biological target: Discoidin domain-containing receptor 2 (Homo sapiens, UniProt Q16832); assay: Inhibition of recombinant human GST-tagged DDR2 expressed in Baculovirus expression system
Outline: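 IC50 values were determined with the Invitrogen SelectScreen biochemical kinase assay.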

[3] = Antiproliferative activity against human KU812 cells assessed as cell viability after 72 hrs by CellTiter-Glo or CCK-8 assay; assay type: functional; conditions: KU812, 72 h
[4] = Antiproliferative activity against human U937 cells assessed as cell viability after 72 hrs by CellTiter-Glo or CCK-8 assay; assay type: functional; conditions: U-937, 72 h
[5] = system: MV4-11; assay: Antiproliferative activity against human MV4-11 cells assessed as cell viability after 72 hrs by CellTiter-Glo or CCK-8 assay; assay type: functional; conditions: MV4-11, 72 h
[6] = Antiproliferative activity against human MEG01 cells assessed as cell viability after 72 hrs by CellTiter-Glo or CCK-8 assay; assay type: functional; conditions: MEG-01, 72 h
[7] = biological target: T1, Bcr/Abl fusion protein (Homo sapiens) (UniProt P00519+P11274); assay: Inhibition of BCR/ABL autophosphorylation at Y245 site in human K562 cells at 300 nM after 1 hr by immunoblotting method; assay type: cell-based
Outline: (§1)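 KU812, K562 and MEG-01 cells were exposed to compound at the indicated concentrations for 1 h. Whole-cell lysates were then analysed by Western blot for phosphorylated signaling proteins.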

[8] = biological target: T1, Bcr/Abl fusion protein (Homo sapiens); assay: Inhibition of BCR/ABL in human KU812 cells assessed as downregulation of CrkL phosphorylation at […] site after 1 hr by immunoblotting method; assay type: cell-based; outline: as §1
[9] = biological target: T1, Bcr/Abl fusion protein (Homo sapiens); assay: Inhibition of BCR/ABL in human MEG01 cells assessed as downregulation of ERK phosphorylation at Thr202/Tyr204 site after 1 hr by immunoblotting method; assay type: cell-based; conditions: MEG-01; outline: as §1
[10] = biological target: Mitogen-activated protein kinase 14 (Homo sapiens, UniProt Q16539); assay: Inhibition of P38-alpha phosphorylation in human MEG01 cells at 0.01 to 3 uM after 1 hr by immunoblotting method; assay type: cell-based; conditions: MEG-01; outline: as §1
[11] = system: K562; assay: Induction of cell cycle arrest in human K562 cells assessed as accumulation at G0/G1-phase after 12 hrs by propidium iodide/RNase staining based flow cytometry; assay type: functional
[12] = system: KU812 cell line; assay: Induction of cell cycle arrest in human KU812 cells assessed as accumulation at G0/G1-phase after 12 hrs by propidium iodide/RNase staining based flow cytometry; assay type: functional
[13] = system: MEG-01; assay: Induction of cell cycle arrest in human MEG01 cells assessed as accumulation at G0/G1-phase after 12 hrs by propidium iodide/RNase staining based flow cytometry; assay type: functional
[14] = system: K562; assay: Induction of apoptosis in human K562 cells assessed as increase in cleaved PARP level at 100 nM after 48 hrs by immunoblotting method; assay type: functional, cell-based
[15] = system: MEG-01; assay: Induction of apoptosis in human MEG01 cells assessed as increase in cleaved caspase3 level at 100 nM after 48 hrs by immunoblotting method; assay type: functional, cell-based
[16] = Half life in Sprague-Dawley rat at 10 mg/kg, po; assay type: ADME, organism-based; conditions: in vivo
[17] = Tmax in Sprague-Dawley rat at 10 mg/kg, po; assay type: ADME, organism-based; conditions: in vivo
[18] = Mean residence time (0 to infinity) in Sprague-Dawley rat at 1 mg/kg, iv; assay type: ADME, organism-based; conditions: in vivo
[19] = system: K562; assay: Antitumor activity against human K562 cells xenografted in nu/nu mouse assessed as reduction in tumor growth administered through oral gavage after 16 days of continuous administration; assay type: functional
Outline: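 Female nu/nu mice bore established K562 xenografts and received daily oral dosing at 25.0 or 50.0 mg/kg/d, or vehicle, starting when tumors reached 200 to 400 mm3, for 16 days. Groups had 5 animals; data are mean ± SEM. Tumor size and body weight were normalized to initial values, and final tumor weight was recorded. Tumor tissue was stained with HE, Ki-67 and TUNEL.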

[20] = biological target: T2, Epithelial discoidin domain-containing receptor 1 (Homo sapiens, UniProt Q08345); assay: Inhibition of partial length human wild type DDR1 expressed in bacterial expression system assessed as residual activity at 1 uM relative to control
[21] = biological target: T3, Discoidin domain-containing receptor 2 (Homo sapiens) (UniProt Q16832); assay: Inhibition of partial length human wild type DDR2 expressed in mammalian expression system assessed as residual activity at 1 uM relative to control
T3 sequence (whole entry): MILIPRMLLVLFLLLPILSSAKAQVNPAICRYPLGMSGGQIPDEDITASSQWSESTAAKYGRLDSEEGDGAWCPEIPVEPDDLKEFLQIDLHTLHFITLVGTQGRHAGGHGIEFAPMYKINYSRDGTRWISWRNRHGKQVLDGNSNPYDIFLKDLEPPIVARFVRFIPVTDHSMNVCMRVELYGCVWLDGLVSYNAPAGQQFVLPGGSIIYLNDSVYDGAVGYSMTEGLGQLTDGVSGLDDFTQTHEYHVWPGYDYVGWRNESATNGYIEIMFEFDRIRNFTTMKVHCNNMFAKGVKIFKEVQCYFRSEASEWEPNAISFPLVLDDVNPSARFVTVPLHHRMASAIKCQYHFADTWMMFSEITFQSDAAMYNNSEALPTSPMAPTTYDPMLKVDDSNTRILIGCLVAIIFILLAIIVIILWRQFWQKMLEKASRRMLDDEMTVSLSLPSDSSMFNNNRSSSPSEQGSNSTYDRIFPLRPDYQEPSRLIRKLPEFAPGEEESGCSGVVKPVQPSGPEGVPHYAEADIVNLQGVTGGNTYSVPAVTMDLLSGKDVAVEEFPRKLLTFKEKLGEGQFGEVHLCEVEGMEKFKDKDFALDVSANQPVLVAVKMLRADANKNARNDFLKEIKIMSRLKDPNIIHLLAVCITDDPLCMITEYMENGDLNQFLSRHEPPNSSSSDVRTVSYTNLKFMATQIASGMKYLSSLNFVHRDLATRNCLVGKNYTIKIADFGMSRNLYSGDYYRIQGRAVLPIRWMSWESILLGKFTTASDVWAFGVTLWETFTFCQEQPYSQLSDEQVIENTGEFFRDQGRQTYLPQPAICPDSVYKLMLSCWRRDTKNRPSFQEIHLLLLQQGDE

[22] = biological target: Proto-oncogene tyrosine-protein kinase Src (Homo sapiens, UniProt P12931); assay: Inhibition of partial length human wild type SRC expressed in bacterial expression system assessed as residual activity at 1 uM relative to control
[23] = biological target: T1, Bcr/Abl fusion protein (Homo sapiens); conditions: BaF3
[24] = biological target: T2, Epithelial discoidin domain-containing receptor 1; conditions: BaF3
[25] = biological target: Tyrosine-protein kinase Blk (Homo sapiens) (UniProt P51451); conditions: BaF3
[26] = system: BaF3; conditions: Homo sapiens
[27] = system: Bcr/Abl fusion protein (Homo sapiens), P00519+P11274 [M351T]; conditions: BaF3

T1 sequence (P00519 whole entry, looked up, the tested form may be a part): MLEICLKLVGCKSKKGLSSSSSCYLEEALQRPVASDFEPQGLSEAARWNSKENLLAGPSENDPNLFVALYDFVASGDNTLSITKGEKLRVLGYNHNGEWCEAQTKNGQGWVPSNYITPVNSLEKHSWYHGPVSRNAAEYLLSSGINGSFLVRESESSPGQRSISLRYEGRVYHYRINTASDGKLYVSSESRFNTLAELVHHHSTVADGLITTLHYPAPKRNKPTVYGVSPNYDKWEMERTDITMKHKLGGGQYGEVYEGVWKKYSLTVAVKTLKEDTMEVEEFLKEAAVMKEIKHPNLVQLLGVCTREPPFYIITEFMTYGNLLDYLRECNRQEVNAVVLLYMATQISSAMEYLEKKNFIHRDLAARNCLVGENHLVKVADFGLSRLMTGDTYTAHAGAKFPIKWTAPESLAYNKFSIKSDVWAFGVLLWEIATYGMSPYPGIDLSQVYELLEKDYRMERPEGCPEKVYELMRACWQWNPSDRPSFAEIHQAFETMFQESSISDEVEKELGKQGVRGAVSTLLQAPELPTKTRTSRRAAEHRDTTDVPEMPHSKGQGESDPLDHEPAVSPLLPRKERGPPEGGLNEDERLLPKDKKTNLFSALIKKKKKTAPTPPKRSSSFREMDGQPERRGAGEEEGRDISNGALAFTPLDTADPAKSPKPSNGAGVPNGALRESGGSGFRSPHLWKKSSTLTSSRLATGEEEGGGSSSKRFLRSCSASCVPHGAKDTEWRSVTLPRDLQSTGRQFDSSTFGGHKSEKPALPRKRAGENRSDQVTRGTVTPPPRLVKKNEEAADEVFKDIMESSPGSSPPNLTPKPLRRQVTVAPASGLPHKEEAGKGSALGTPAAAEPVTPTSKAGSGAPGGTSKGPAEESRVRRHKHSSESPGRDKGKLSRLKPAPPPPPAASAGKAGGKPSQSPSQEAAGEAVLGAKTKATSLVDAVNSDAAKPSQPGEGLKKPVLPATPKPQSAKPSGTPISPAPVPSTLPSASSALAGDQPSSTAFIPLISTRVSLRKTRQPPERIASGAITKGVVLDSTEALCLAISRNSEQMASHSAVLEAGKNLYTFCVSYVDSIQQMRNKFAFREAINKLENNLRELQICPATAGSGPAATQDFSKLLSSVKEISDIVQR
T1 sequence (P11274 whole entry, looked up, the tested form may be a part): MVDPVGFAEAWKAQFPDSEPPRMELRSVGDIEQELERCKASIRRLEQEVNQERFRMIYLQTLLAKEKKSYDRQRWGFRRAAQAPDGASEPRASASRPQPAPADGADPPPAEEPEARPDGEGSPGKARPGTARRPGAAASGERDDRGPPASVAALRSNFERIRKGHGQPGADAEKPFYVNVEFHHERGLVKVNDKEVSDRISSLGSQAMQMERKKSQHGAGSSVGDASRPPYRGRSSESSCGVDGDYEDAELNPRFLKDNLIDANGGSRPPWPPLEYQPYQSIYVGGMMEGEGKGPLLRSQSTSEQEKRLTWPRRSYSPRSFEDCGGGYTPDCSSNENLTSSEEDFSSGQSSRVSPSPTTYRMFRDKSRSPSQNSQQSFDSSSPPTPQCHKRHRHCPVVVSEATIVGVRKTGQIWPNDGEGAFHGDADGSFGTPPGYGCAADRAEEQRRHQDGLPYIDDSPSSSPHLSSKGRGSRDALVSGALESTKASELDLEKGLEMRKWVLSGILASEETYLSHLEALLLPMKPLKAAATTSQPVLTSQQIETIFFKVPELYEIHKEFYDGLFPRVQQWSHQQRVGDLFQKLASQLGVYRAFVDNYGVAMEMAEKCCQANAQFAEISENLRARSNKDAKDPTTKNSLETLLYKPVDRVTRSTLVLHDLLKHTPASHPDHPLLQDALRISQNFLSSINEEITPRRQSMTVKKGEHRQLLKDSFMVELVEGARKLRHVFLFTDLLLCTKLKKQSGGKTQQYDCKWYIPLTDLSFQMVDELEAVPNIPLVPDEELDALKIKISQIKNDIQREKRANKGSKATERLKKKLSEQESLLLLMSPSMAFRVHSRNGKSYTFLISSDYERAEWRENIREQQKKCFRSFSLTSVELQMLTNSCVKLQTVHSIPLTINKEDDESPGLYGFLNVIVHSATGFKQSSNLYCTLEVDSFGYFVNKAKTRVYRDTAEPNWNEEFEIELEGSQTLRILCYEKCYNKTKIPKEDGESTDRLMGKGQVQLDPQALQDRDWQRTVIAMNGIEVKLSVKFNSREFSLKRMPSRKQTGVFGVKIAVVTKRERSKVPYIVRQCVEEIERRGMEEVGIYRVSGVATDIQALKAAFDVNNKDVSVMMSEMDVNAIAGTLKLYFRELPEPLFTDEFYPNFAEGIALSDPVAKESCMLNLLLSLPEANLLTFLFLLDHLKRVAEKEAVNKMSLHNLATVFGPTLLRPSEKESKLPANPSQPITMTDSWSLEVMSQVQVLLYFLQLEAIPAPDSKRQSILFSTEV
T2 sequence (Q08345 whole entry, the tested form may be a part): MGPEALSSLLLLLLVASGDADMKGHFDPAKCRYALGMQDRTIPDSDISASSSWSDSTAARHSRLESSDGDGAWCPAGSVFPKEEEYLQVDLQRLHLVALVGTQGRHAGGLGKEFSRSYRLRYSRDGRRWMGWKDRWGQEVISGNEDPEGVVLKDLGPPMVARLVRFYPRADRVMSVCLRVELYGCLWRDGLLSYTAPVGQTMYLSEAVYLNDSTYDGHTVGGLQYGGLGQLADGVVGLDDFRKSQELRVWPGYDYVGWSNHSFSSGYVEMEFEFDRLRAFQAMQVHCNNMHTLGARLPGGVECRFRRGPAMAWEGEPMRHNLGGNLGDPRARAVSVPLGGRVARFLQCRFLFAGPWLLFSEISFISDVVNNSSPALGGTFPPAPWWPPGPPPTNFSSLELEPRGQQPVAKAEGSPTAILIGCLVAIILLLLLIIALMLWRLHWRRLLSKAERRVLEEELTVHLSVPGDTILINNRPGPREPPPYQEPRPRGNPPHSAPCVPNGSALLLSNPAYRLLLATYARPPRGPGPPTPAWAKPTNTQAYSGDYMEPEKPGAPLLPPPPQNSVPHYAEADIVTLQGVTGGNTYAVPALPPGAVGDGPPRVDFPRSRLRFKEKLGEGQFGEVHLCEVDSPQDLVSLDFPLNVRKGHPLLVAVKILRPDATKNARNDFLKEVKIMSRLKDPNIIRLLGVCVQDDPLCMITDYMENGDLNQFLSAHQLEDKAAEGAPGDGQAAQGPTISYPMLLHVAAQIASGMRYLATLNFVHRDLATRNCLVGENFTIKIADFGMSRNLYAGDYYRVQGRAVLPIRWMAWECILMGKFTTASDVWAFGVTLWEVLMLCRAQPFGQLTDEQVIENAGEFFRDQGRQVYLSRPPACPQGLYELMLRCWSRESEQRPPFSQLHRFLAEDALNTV
Chain of Tyrosine-protein kinase Blk (Homo sapiens) (P51451 2-505 limits assumed): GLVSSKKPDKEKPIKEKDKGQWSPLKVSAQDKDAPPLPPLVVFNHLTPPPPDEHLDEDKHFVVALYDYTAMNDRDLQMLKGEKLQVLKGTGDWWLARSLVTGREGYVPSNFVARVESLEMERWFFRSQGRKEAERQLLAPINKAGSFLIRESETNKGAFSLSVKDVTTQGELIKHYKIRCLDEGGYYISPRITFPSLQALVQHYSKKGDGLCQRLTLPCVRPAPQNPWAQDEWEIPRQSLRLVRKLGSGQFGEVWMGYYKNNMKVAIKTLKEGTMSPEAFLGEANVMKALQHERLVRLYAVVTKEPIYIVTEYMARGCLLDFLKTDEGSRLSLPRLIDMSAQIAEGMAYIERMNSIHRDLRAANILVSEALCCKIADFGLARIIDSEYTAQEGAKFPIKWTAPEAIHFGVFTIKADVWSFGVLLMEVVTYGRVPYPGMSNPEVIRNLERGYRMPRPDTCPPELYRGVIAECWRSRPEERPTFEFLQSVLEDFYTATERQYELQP
Chain of Proto-oncogene tyrosine-protein kinase Src (P12931 2-536 limits assumed): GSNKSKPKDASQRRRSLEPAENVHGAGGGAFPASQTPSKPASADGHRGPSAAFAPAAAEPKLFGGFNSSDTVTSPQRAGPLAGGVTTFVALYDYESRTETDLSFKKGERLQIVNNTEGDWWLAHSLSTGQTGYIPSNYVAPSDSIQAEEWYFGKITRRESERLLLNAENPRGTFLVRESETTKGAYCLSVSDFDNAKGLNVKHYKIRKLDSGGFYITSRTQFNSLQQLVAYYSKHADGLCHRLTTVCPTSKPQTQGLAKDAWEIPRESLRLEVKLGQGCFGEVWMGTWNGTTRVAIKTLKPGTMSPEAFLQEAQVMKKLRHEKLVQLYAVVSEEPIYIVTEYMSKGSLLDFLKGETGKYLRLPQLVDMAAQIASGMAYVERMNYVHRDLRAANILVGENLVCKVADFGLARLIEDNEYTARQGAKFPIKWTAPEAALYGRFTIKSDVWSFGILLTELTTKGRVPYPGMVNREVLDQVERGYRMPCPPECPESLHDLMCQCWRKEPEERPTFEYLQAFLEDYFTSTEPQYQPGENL
Chain of Mitogen-activated protein kinase 14 (Q16539 whole entry): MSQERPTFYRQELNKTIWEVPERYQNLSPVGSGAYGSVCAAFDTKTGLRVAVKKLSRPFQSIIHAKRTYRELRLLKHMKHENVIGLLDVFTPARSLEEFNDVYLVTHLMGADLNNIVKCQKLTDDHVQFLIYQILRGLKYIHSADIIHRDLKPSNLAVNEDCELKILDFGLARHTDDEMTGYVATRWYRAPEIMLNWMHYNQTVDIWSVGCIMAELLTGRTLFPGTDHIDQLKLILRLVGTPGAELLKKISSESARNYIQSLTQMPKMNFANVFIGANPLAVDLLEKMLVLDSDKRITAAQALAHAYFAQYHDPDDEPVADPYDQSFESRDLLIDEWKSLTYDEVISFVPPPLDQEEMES

Q: What does the source list for `CNc1nc(Nc2ccc(C)c(N)c2)ncc1C(=O)Nc1cc(NC(=O)c2cccc(C(F)(F)F)c2)ccc1C`?
A: Activity [1]: Active; IC50 [2]: 0.457 µM; GI50 [3]: 0.025 µM; GI50 [4]: > 10 µM; GI50 [5]: 8 µM; GI50 [6]: 0.016 µM; inhibition [7]: Active; inhibition [8]: Dose-dependent effect; inhibition [9]: Dose-dependent effect; inhibition [10]: Active; Activity [11]: Dose-dependent effect; Activity [12]: Dose-dependent effect; Activity [13]: Dose-dependent effect; Activity [14]: Active; Activity [15]: Active; half-life [16]: 4.33 h; Tmax [17]: 1 h; MRT inf [18]: 3.1 h; TGI [19]: Dose-dependent effect; Activity [20]: 0%; Activity [21]: 0%; Activity [22]: 0.5%; GI50 [23]: 0.007 µM; GI50 [24]: 3.3 µM; GI50 [25]: 1.1 µM; GI50 [26]: 0.313 µM; GI50 [27]: 0.045 µM
